# Data taken from ChEMBL document CHEMBL4715780, “Biological evaluation of tetracationic compounds based on two 1,4-diazabicyclo[2.2.2]octane moieties connected by different linkers” (Bioorg Med Chem, 2016).
# What was measured:
# Candida albicans [1] = test: Antifungal activity against Candida albicans CEMTC 34 assessed as concentration required to inhibit visible growth by CLSI protocol based serial microdilution method; format: functional
# Summary of the method: (§1)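 Candida albicans grown in Sabouraud dextrose broth with two-fold serial compound dilutions from water stocks; final inoculum about 5 × 10⁵ CFU/mL. Incubated at 37 °C with orbital shaking (580 rpm). MIC is the lowest concentration preventing growth, by absorbance at 595 nm. MFC is the lowest concentration with no visible growth. Duplicates in two separate experiments.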
# [2] = Cytotoxicity against human MCF7 cells assessed as reduction in cell viability measured after 24 hrs by MTT assay; format: cell-based
# Summary of the method: (§2)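 HEK293T or MCF-7 cells in IMDM with 10% FBS, seeded at 20,000 per well and grown overnight. Compounds at […] in fresh medium for 24 h at 37 °C, 5% CO₂. MTT then added for 4 h, precipitate dissolved overnight in SDS-HCl, absorbance read at 570 nm. Viability expressed relative to untreated cells, giving CC₅₀. Duplicate wells, at least two independent repeats.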
# Candida albicans [3] = test: Antifungal activity against Candida albicans CEMTC 34 assessed as fungal growth inhibition by CLSI protocol based serial microdilution method; format: functional; summary of the method: as §1
# [4] = Cytotoxicity against HEK293T cells assessed as reduction in cell viability measured after 24 hrs by MTT assay; format: cell-based, HEK-293T; settings: human; summary of the method: as §2
# [5] = Selectivity index, ratio of CC50 for HEK293T cells assessed as reduction in cell viability measured after 24 hrs by MTT assay to MIC for Candida albicans CEMTC 34 assessed as bacterial growth inhibition by CLSI protocol based serial microdilution method; format: toxicity; settings: human, read-out: Selectivity Index
# Summary of the method: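 SI = CC₅₀ (HEK293T) / MIC. HEK293T cells were seeded at 20,000/well overnight, then exposed to 10–250 µg/mL in IMDM with 10% FBS for 24 h. MTT was added for 4 h, solubilised with SDS-HCl, and read at 570 nm; duplicates, ≥2 independent runs. MIC came from two-fold dilutions in Sabouraud dextrose broth at ~5 × 10⁵ CFU/mL, 37 °C with shaking, read at 595 nm, in duplicate.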
# Staphylococcus aureus [6] = test: Antibacterial activity against […] Staphylococcus aureus ATCC 25923 assessed as bacterial growth inhibition by CLSI protocol based serial microdilution method; format: functional
# Influenza A virus = test: Antiviral activity against Influenza A virus (A/Puerto Rico/8/34 (H1N1) infected in MDCK cells assessed as decrease in viral titer preincubated for 1 hr followed by viral infection and cultivated for 48 hrs followed by supernatant transferred to chicken erythrocyte for 1 hr followed by measuring ability to cause positive hemagglutination; format: functional, organism-based; settings: A/Puerto Rico/8/1934(H1N1)
# Summary of the method: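 MDCK monolayers in MEM were pre-incubated with compound for 1 h at 37 °C, then infected with 10-fold virus dilutions (10⁻¹–10⁻⁶) and held 48 h at 37 °C, 5% CO₂. Supernatant was mixed with an equal volume of 1% chicken erythrocytes, 60 min at room temperature. Titre was taken from the highest dilution giving full agglutination (log₁₀ EID₅₀). Triplicate per concentration.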
# Salmonella typhimurium [7] = test: Antibacterial activity against Salmonella enterica ATCC 14028 assessed as concentration required to inhibit visible growth by CLSI protocol based serial microdilution method; format: functional, Salmonella enterica subsp. enterica serovar Typhimurium
# Escherichia coli [8] = test: Antibacterial activity against Escherichia coli ATCC 25922 assessed as concentration required to inhibit visible growth by CLSI protocol based serial microdilution method; format: functional
# Proteus vulgaris [9] = test: Antibacterial activity against Proteus vulgaris ATCC 6380 assessed as bacterial growth inhibition by CLSI protocol based serial microdilution method; format: functional
# Enterococcus faecalis [10] = test: Antibacterial activity against Enterococcus faecalis ATCC 51299 assessed as bacterial growth inhibition by CLSI protocol based serial microdilution method; format: functional
# Pseudomonas aeruginosa [11] = test: Antibacterial activity against Pseudomonas aeruginosa ATCC 9027 assessed as bacterial growth inhibition by CLSI protocol based serial microdilution method; format: functional
# Enterococcus faecalis [12] = test: Antibacterial activity against Enterococcus faecalis ATCC 51299 assessed as concentration required to inhibit visible growth by CLSI protocol based serial microdilution method; format: functional
# Proteus vulgaris [13] = test: Antibacterial activity against Proteus vulgaris ATCC 6380 assessed as concentration required to inhibit visible growth by CLSI protocol based serial microdilution method; format: functional
# Salmonella typhimurium [14] = test: Antibacterial activity against Salmonella enterica ATCC 14028 assessed as bacterial growth inhibition by CLSI protocol based serial microdilution method; format: functional, Salmonella enterica subsp. enterica serovar Typhimurium
# Citrobacter freundii [15] = test: Antibacterial activity against Citrobacter freundii ATCC 8090 assessed as concentration required to inhibit visible growth by CLSI protocol based serial microdilution method; format: functional
# Pseudomonas aeruginosa [16] = test: Antibacterial activity against Pseudomonas aeruginosa ATCC 9027 assessed as concentration required to inhibit visible growth by CLSI protocol based serial microdilution method; format: functional
# Escherichia coli [17] = test: Antibacterial activity against Escherichia coli ATCC 25922 assessed as bacterial growth inhibition by CLSI protocol based serial microdilution method; format: functional
# [18] = Selectivity index, ratio of CC50 for MDCK cells to EC50 for Influenza A virus (A/Puerto Rico/8/34 (H1N1)) infected in MDCK cells; format: toxicity, cell-based; settings: dog, read-out: Ratio CC50/EC50
# Summary of the method: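 Ratio of CC₅₀ to EC₅₀, both in MDCK cells, with cytotoxicity run in parallel with the antiviral assay. EC₅₀ is the concentration halving virus production (0.3 log₁₀ EID₅₀ titre drop). It was obtained after 1 h compound pre-incubation, infection, 48 h at 37 °C, and hemagglutination read-out with 1% chicken erythrocytes.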
# Staphylococcus aureus [19] = test: Antibacterial activity against […] Staphylococcus aureus ATCC 25923 assessed as concentration required to inhibit visible growth by CLSI protocol based serial microdilution method; format: functional
# Citrobacter freundii [20] = test: Antibacterial activity against Citrobacter freundii ATCC 8090 assessed as bacterial growth inhibition by CLSI protocol based serial microdilution method; format: functional
# [21] = Cytotoxicity against MDCK cells assessed as cell death incubated for 48 hrs by MTT assay; format: cell-based, Canis lupus familiaris; settings: dog
# [22] = Selectivity index, ratio of CC50 for HEK293T cells assessed as reduction in cell viability measured after 24 hrs by MTT assay to MIC for Proteus vulgaris ATCC 6380 assessed as bacterial growth inhibition by CLSI protocol based serial microdilution method; format: toxicity; settings: human, read-out: Selectivity Index
# [23] = Selectivity index, ratio of CC50 for HEK293T cells assessed as reduction in cell viability measured after 24 hrs by MTT assay to MIC for Pseudomonas aeruginosa ATCC 9027 assessed as bacterial growth inhibition by CLSI protocol based serial microdilution method; format: toxicity; settings: human, read-out: Selectivity Index
# [24] = Selectivity index, ratio of CC50 for HEK293T cells assessed as reduction in cell viability measured after 24 hrs by MTT assay to MIC for Staphylococcus aureus ATCC 25923 assessed as bacterial growth inhibition by CLSI protocol based serial microdilution method; format: toxicity; settings: human, read-out: Selectivity Index
# [25] = Selectivity index, ratio of CC50 for HEK293T cells assessed as reduction in cell viability measured after 24 hrs by MTT assay to MIC for Enterococcus faecalis ATCC 51299 assessed as bacterial growth inhibition by CLSI protocol based serial microdilution method; format: toxicity; settings: human, read-out: Selectivity Index
# [26] = Selectivity index, ratio of CC50 for HEK293T cells assessed as reduction in cell viability measured after 24 hrs by MTT assay to MIC for Escherichia coli ATCC 25922 assessed as bacterial growth inhibition by CLSI protocol based serial microdilution method; format: toxicity; settings: human, read-out: Selectivity Index
# [27] = Selectivity index, ratio of CC50 for HEK293T cells assessed as reduction in cell viability measured after 24 hrs by MTT assay to MIC for Salmonella enterica ATCC 14028 assessed as bacterial growth inhibition by CLSI protocol based serial microdilution method; format: toxicity; settings: human, read-out: Selectivity Index
# [28] = Selectivity index, ratio of CC50 for HEK293T cells assessed as reduction in cell viability measured after 24 hrs by MTT assay to MIC for Citrobacter freundii ATCC 8090 assessed as bacterial growth inhibition by CLSI protocol based serial microdilution method; format: toxicity; settings: human, read-out: Selectivity Index
smiles,measurement,setting,value
Clc1ccccc1C(c1ccccc1)(c1ccccc1)n1ccnc1 [CLOTRIMAZOLE],MFC,Candida albicans [1],400 µg/mL
same,CC50 at 24 h,[2],5 µg/mL
same,MIC,Candida albicans [3],400 µg/mL
same,CC50 at 24 h,[4],7 µg/mL
same,selectivity ratio at 24 h,[5],< 1
C#CCOCCCCCN(CC[N+]12CC[N+](CCCCCCCCCCCC)(CC1)CC2)CC[N+]12CC[N+](CCCCCCCCCCCC)(CC1)CC2.[Cl-].[Cl-].[Cl-].[Cl-],MIC,Staphylococcus aureus [6],1.6 µg/mL
same,MFC,Candida albicans [1],25 µg/mL
same,EC50,Influenza A virus,10 µg/mL
same,MBC,Salmonella typhimurium [7],3.1 µg/mL
same,MBC,Escherichia coli [8],3.1 µg/mL
same,MIC,Proteus vulgaris [9],100 µg/mL
same,MIC,Enterococcus faecalis [10],1.6 µg/mL
same,MIC,Pseudomonas aeruginosa [11],6.3 µg/mL
same,MIC,Candida albicans [3],25 µg/mL
same,MBC,Enterococcus faecalis [12],3.1 µg/mL
same,MBC,Proteus vulgaris [13],> 100 µg/mL
same,MIC,Salmonella typhimurium [14],3.1 µg/mL
same,MBC,Citrobacter freundii [15],3.1 µg/mL
same,MBC,Pseudomonas aeruginosa [16],12.5 µg/mL
same,MIC,Escherichia coli [17],3.1 µg/mL
same,selectivity ratio,[18],1
same,MBC,Staphylococcus aureus [19],3.1 µg/mL
same,MIC,Citrobacter freundii [20],3.1 µg/mL
same,CC50 at 48 h,[21],14.9 µg/mL
CCCCCCCCCCCC[N+]12CC[N+](Cc3nnn(CCCCCN=[N+]=[N-])c3C[N+]34CC[N+](CCCCCCCCCCCC)(CC3)CC4)(CC1)CC2.[Cl-].[Cl-].[Cl-].[Cl-],MIC,Staphylococcus aureus [6],1.6 µg/mL
same,MFC,Candida albicans [1],12.5 µg/mL
same,EC50,Influenza A virus,4.2 µg/mL
same,MBC,Salmonella typhimurium [7],3.1 µg/mL
same,MBC,Escherichia coli [8],3.1 µg/mL
same,MIC,Proteus vulgaris [9],50 µg/mL
same,MIC,Enterococcus faecalis [10],1.6 µg/mL
same,MIC,Pseudomonas aeruginosa [11],3.1 µg/mL
same,MIC,Candida albicans [3],12.5 µg/mL
same,MBC,Enterococcus faecalis [12],1.6 µg/mL
same,MBC,Proteus vulgaris [13],> 100 µg/mL
same,MIC,Salmonella typhimurium [14],1.6 µg/mL
same,MBC,Citrobacter freundii [15],3.1 µg/mL
same,MBC,Pseudomonas aeruginosa [16],6.3 µg/mL
same,MIC,Escherichia coli [17],1.6 µg/mL
same,selectivity ratio,[18],3
same,MBC,Staphylococcus aureus [19],3.1 µg/mL
same,MIC,Citrobacter freundii [20],1.6 µg/mL
same,CC50 at 48 h,[21],12.9 µg/mL
CCCCCCCCCCCC[N+]12CC[N+](Cc3cccc(C[N+]45CC[N+](CCCCCCCCCCCC)(CC4)CC5)c3)(CC1)CC2,MIC,Staphylococcus aureus [6],0.6 µg/mL
same,MFC,Candida albicans [1],12.5 µg/mL
same,EC50,Influenza A virus,1.3 µg/mL
same,selectivity ratio at 24 h,[22],< 1
same,MBC,Salmonella typhimurium [7],3.1 µg/mL
same,CC50 at 24 h,[2],17 µg/mL
same,MBC,Escherichia coli [8],3.1 µg/mL
same,MIC,Proteus vulgaris [9],25 µg/mL
same,MIC,Enterococcus faecalis [10],1.6 µg/mL
same,MIC,Pseudomonas aeruginosa [11],1.6 µg/mL
same,MIC,Candida albicans [3],12.5 µg/mL
same,MBC,Enterococcus faecalis [12],1.6 µg/mL
same,MBC,Proteus vulgaris [13],25 µg/mL
same,MIC,Salmonella typhimurium [14],1.6 µg/mL
same,selectivity ratio at 24 h,[23],10
same,selectivity ratio at 24 h,[24],27
same,MBC,Citrobacter freundii [15],3.1 µg/mL
same,selectivity ratio at 24 h,[25],10
same,CC50 at 24 h,[4],16 µg/mL
same,selectivity ratio at 24 h,[5],1
same,MBC,Pseudomonas aeruginosa [16],3.1 µg/mL
same,MIC,Escherichia coli [17],1.6 µg/mL
same,selectivity ratio at 24 h,[26],10
same,selectivity ratio at 24 h,[27],10
same,selectivity ratio,[18],6
same,MBC,Staphylococcus aureus [19],1.6 µg/mL
same,selectivity ratio at 24 h,[28],10
same,MIC,Citrobacter freundii [20],1.6 µg/mL
same,CC50 at 48 h,[21],8.4 µg/mL
CCCCCCCCCCCC[N+]12CC[N+](CCNCC[N+]34CC[N+](CCCCCCCCCCCC)(CC3)CC4)(CC1)CC2.[Cl-].[Cl-].[Cl-].[Cl-],MIC,Staphylococcus aureus [6],0.6 µg/mL
same,MFC,Candida albicans [1],12.5 µg/mL
same,EC50,Influenza A virus,2.2 µg/mL
same,MBC,Salmonella typhimurium [7],3.1 µg/mL
same,MBC,Escherichia coli [8],3.1 µg/mL
same,MIC,Proteus vulgaris [9],50 µg/mL
same,MIC,Enterococcus faecalis [10],0.8 µg/mL
same,MIC,Pseudomonas aeruginosa [11],1.6 µg/mL
same,MIC,Candida albicans [3],12.5 µg/mL
same,MBC,Enterococcus faecalis [12],1.6 µg/mL
same,MBC,Proteus vulgaris [13],50 µg/mL
same,MIC,Salmonella typhimurium [14],1.6 µg/mL
same,MBC,Citrobacter freundii [15],3.1 µg/mL
same,MBC,Pseudomonas aeruginosa [16],6.3 µg/mL
same,MIC,Escherichia coli [17],16 µg/mL
same,selectivity ratio,[18],4
same,MBC,Staphylococcus aureus [19],12 µg/mL
same,MIC,Citrobacter freundii [20],3.1 µg/mL
same,CC50 at 48 h,[21],7.7 µg/mL
